From PubChem BioAssay
OXTR potentiate: potentiates the human oxytocin receptor response | CHO-OTR cells, Fluo-8 calcium fluorescence, potentiator mode; 0% = oxytocin EC15, 100% = EC100 | P30559 | activation, % at 3 µM | 320,000 tested, 0.061% active | AID 2445;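 active = activation above that plate's cutoff, the mean activation of tested compounds plus 3 SD, cut at about 6.6% in these data, passing the limit was not always enough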;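 also: 100% uses oxytocin at 75 nM as the full agonist control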
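Assay system: CHO cell line stably expressing human OTR. Reagent: EC15 oxytocin agonist. Dosing: single dose, 3.0 µM nominal final compound concentration. Timing: compound 6 min at room temperature before oxytocin, 100 s read. Signal: kinetic Fluo-8 calcium fluorescence. Controls: oxytocin EC15 low and EC100 high.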
TRPN1 ag: agonists of zebrafish TRPN1 channel; HEK293 zebrafish TRPN1-YFP, Fluo-8 calcium fluorescence; 100% = response to 87 µM carbachol; activation, % at 3 µM; 220,000 tested, 0.18% active;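 active = activation above its plate's cutoff, the mean activation of test wells on that plate plus 3 SD, cut at about 19% in these data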;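 also: 0% = DMSO alone and 100% = 87 µM carbachol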
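System: zebrafish TRPN1-YFP in HEK293 cells / Dosing: 3 µM single point / Timing: dye loading 1 h at 37 °C, then 30 min room temperature / Signal: Fluo-8 calcium fluorescence, excitation 470-495 nm, emission 515-575 nm / Read-out basis: percent activation from peak over basal fluorescence ratio, control-normalized / Control set: high carbachol 87 µM, low DMSO alone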
TRPML3 agonist: human mucolipin-3 channel agonism; Q8TDD5; HEK293 TRPML3-YFP, Fluo-8 calcium fluorescence; 100% = the carbachol control signal; activation, % at 3 µM; 220,000 tested, 0.29% active;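 active = activation above its plate's cutoff, the mean activation of the plate's test wells plus 3 SD, cut at about 12% in these data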;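 also: 0% = DMSO only wells and 100% = carbachol wells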
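Material: TRPML3-YFP stable HEK293 cells | Dosing: One concentration, 3 µM nominal, 0.3% DMSO | Timing: 125 s total fluorescence read per well | Technique: Fluo-8 calcium dye fluorescence, ex 470-495, em 515-575 nm | Measure: Percent activation from peak-to-basal fluorescence ratio, scaled between DMSO and carbachol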
OXTR ag: activates the human oxytocin receptor | P30559 | CHO-OTR cells, Fluo-8 calcium fluorescence; normalized: DMSO 0%, oxytocin 100% | AID 2435 | 320,000 tested, 0.32% active | activation, % at 3 µM;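 active = activation above the mean of all tested compounds plus 3 SD, cutoff set per screening run, cut at about 20% in these data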;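 also: peak over basal fluorescence ratio from a 100 s FLIPR kinetic read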
V1aR counter: activates human V1a receptor in oxytocin agonist counter-screen; P37288; CHO-V1R cells, Fluo-8 calcium fluorescence, agonist mode; 0% DMSO, 100% 3 nM vasopressin; activation, % at 3 µM; 320,000 tested, 0.25% active; AID 2797;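 active = activation above the mean activation of all tested compounds plus 3 SD, per screening run, cut at about 20% in these data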;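 also: signal is peak over basal fluorescence ratio across a 100 second FLIPR read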
Target sequence (P37288 whole entry, looked up): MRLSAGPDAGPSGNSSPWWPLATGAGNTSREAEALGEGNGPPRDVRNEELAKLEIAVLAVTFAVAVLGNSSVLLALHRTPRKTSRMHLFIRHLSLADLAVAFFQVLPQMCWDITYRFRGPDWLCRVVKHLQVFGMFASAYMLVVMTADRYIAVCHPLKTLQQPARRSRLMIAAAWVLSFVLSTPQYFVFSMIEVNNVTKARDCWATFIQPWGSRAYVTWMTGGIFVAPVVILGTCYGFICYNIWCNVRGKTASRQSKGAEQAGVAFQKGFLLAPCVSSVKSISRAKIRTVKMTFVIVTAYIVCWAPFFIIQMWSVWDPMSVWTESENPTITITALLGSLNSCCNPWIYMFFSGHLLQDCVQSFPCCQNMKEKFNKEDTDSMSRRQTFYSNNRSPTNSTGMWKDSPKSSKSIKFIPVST
The depositor's hits bear a star; nt = not tested or not shown. This is a sample that favours compounds with a hit; in the whole collection about 0.58% have one here.

SMILES | OXTR potentiate | TRPN1 ag | TRPML3 agonist | OXTR ag | V1aR counter
COc1ccc(N/C(=C(/C(Cl)=C(Cl)Cl)[N+](=O)[O-])n2nnc3ccccc32)cc1OC | -1.6 | 0.3 | 0.8 | 0.0 | 1.8
Cc1ccccc1CSCC(=O)N1CCN(c2ccccc2)CC1 | -7.0 | 0.3 | 0.4 | -0.6 | 1.3
C[C@H](NC(=O)C1CCN(S(=O)(=O)c2ccccc2)CC1)C(=O)NCc1ccc(Cl)cc1Cl | -6.6 | nt | nt | 6.3 | 13.5
COc1ccc(S(=O)(=O)Nc2ccc(S(=O)(=O)N3CCCCC3)cc2)cc1 | -25.6 | -0.1 | 0.4 | 21.1* | 23.8*
Cc1nn(C(C)C(=O)NCCCc2ccccc2)c(=O)c2nn(-c3ccccc3)c(C)c12 (stereo not drawn) | -8.2 | nt | nt | 2.4 | 3.0
COc1ccc(CCNC(=O)Cn2nnc(C(=O)Nc3cc(C)ccc3C)c2N)cc1OC | -2.9 | nt | nt | 2.9 | 7.1
COc1ccccc1C(=O)NNC(=S)NC(=O)c1sc2ccccc2c1Cl | -12.0 | 0.9 | 1.5 | 49.0* | 34.3*
COc1cc(/C=C2\SC(=S)N(C(Cc3ccccc3)C(=O)O)C2=O)ccc1O (stereo not drawn) | -7.8 | 22.4* | 11.9* | 28.0* | 29.7*
CN(C)C=Nc1nonc1-c1ccccc1 | -1.3 | 0.8 | 0.2 | 0.4 | 0.3
OCc1cn(-c2ccccc2)nc1-c1ccc(-c2nn(-c3ccccc3)cc2CO)cc1 | -9.7 | 0.1 | 0.7 | 0.7 | 5.2
COc1cc(/C=C2/SC(=S)N(CC3CCCO3)C2=O)ccc1O (stereo not drawn) | -15.6 | 37.4* | 33.7* | 47.8* | 31.7*
COc1ccc(CNC(=O)CCCn2nc(C)c3c(C)n(-c4ccc(C)cc4)nc3c2=O)cc1 | -6.8 | nt | nt | -0.1 | 3.5
COc1cc(NC(=O)NCCN2CCN(c3ccc(Cl)cc3)CC2)ccc1C | -20.1 | 0.2 | 0.8 | 21.7* | 34.7*
CC(C)(C)C1CCC(C(=O)OCC(=O)c2ccc[nH]2)CC1 (stereo not drawn) | -4.6 | -1.4 | 0.2 | -1.8 | 0.7
CC1=Nc2ccccc2/C1=C/c1sc(=S)n(-c2cccc(C(=O)O)c2)c1O | nt | 19.8* | 17.6* | nt | nt
CCc1ccc(-c2nc(CN3CCC(C(=O)N4CCN(c5ccccc5)CC4)CC3)c(C)o2)cc1 | -11.3 | 3.2 | 4.0 | 29.3* | 33.9*
Cn1c2ccccc2c(=O)c2c(=O)n(C3CCCCC3)c(-c3ccco3)nc21 | -3.3 | 2.6 | 0.5 | 16.5 | 28.6*
CC(Oc1ccccc1)C(=O)Nc1ccc(NC(=O)c2ccccc2)cc1 (stereo not drawn) | -0.8 | nt | nt | 0.7 | 1.3
COc1ccc(C(=O)NNC(=S)NC(=O)c2ccc(F)cc2)cc1Br | -24.1 | nt | nt | 68.0* | 75.6*
CCOc1cc(/C=C2\SC(=S)N(Nc3ccccc3)C2=O)ccc1O | -17.6 | 22.1* | 15.8* | 47.2* | 26.6*
Cc1c(O)cc2c(c1O)C(=O)CC(c1ccccc1)O2 (stereo not drawn) | -10.4 | nt | nt | 58.9* | 47.7*
CCN(CC)C(=O)CN1C(=O)C2(OCC(C)(C)CO2)c2ccccc21 | -1.8 | nt | nt | -0.8 | 0.0
CCn1c(=O)c(C(=O)NNC(=O)c2ccccc2F)c(O)c2ccccc21 | -10.5 | nt | nt | 28.0* | 51.9*
NS(=O)(=O)c1ccc(-c2ccc(/C=N/Nc3ccc(C(=O)O)cc3)o2)cc1 | -4.8 | 3.1 | 0.1 | 0.9 | -0.1
Cc1ccc(NC(=O)c2cc3ccccc3oc2=N)cc1 | -6.7 | nt | nt | 0.2 | -0.1
SMILES | OXTR potentiate | TRPN1 ag | TRPML3 agonist | OXTR ag | V1aR counter
CCN(CC)c1ccc(/C=C2/C(=O)c3ccc(C(=O)O)cc3C2=O)cc1 | -12.3 | 34.5* | 19.1* | 135.4* | 70.2*
Cc1ccccc1-n1c(O)c(/C=C/C=Nc2ccccc2)c(=O)[nH]c1=O | -15.1 | 13.3 | 9.3 | 47.2* | 29.7*
CCOC(=O)N1CCC(N2C(=O)c3ccccc3C2Nc2ccc(S(=O)(=O)N(CC)CC)cc2)CC1 (stereo not drawn) | -2.8 | -0.2 | 1.0 | -1.1 | -0.7
Cc1cc[n+](Cc2ccccc2)c(N)c1 | 0.2 | nt | nt | 0.9 | 1.4
O=C1CCC(=O)N1c1ccccc1OS(=O)(=O)c1ccccc1 | -4.5 | nt | nt | 0.0 | -0.2
Clc1ccc(-c2nnc(SCc3nc(-c4ccccc4)no3)o2)cc1 | -8.4 | 0.6 | 0.0 | -1.3 | 2.0
CCCn1c(N)cc(=O)n(CCC)c1=O | -7.7 | 0.7 | -0.3 | -1.4 | 0.8
CCCCCCn1c(=O)[nH]c2nc3cc(N)ccc3nc2c1=O | -12.1 | 37.1* | 45.7* | 95.7* | 74.0*
Nc1c(C(=O)c2ccccc2)sc2nsc(SCCN3CCOCC3)c12 | -21.7 | 8.2 | 3.6 | 48.5* | 49.4*
N=c1c2c(-c3ccccc3)c(-c3ccccc3)n(Cc3ccco3)c2ncn1Cc1ccco1 | -30.1 | 3.3 | 2.1 | 36.3* | 36.5*
COc1ccc(OC)c(NC(=O)C(=O)NNC(=O)C23CC4CC(CC(C4)C2)C3)c1 | -15.2 | 42.5* | 26.7* | 5.1 | 12.5
Cc1ccc(C(=O)NCCOc2ccc(Cl)cc2)cc1 | 6.1 | nt | nt | -1.2 | -2.4
O=C(NNC(=S)NC(=O)c1ccccc1)c1ccc([N+](=O)[O-])cc1 | -21.9 | nt | nt | 34.3* | 33.5*
COc1ccccc1N=C1NC(=O)/C(=C/c2ccc(N(C)C)cc2)S1 | -21.5 | nt | nt | 24.7* | 24.5*
CCOC(=O)NC(=O)/C(C#N)=C\Nc1sccc1C(=O)OC | -7.7 | 22.0* | 18.3* | 56.9* | 52.6*
COc1ccccc1N1CCN(C(c2cccs2)C(C)NC(=O)c2ccncc2)CC1 (stereo not drawn) | -5.4 | 1.0 | 0.0 | 2.9 | -0.1
O=C(Nc1ccc(S(=O)(=O)Nc2ccccc2)cc1)c1ccc(CN2CCOCC2)cc1 | -15.6 | 19.5* | 7.2 | 9.1 | 10.1
Cc1ccc(C)c(N2CC(C(=O)Nc3cc(C)on3)CC2=O)c1 (stereo not drawn) | -10.5 | nt | nt | 0.3 | 2.3
Cc1cccc(C)c1NC(=O)C(=O)NCCOc1ccc(Cl)cc1 | -22.0 | 4.2 | 1.0 | 22.2* | 18.8
O=c1c2cc(Br)ccc2nc(-c2cccc(C(F)(F)F)c2)n1O | -21.6 | -0.6 | 0.2 | 54.2* | 61.0*
COc1cc(/C=C/C(O)=C/C(=O)/C=C/c2ccc(O)cc2)ccc1O | -10.8 | nt | nt | 21.7* | 20.8*
O=C(Nc1ccccc1)c1ccc(S(=O)(=O)N2CCCCC2)cc1 | -7.0 | 1.8 | 1.4 | 2.7 | 4.6
COc1cc(C(=O)O/N=C2/C=C(C)C(=O)C=C2C)cc(OC)c1OC | -7.6 | 0.3 | 0.5 | 0.7 | -0.6
